# Measurements as given in ChEMBL document CHEMBL1122423, “N-arylhydroxamic acid N,O-acyltransferase. Positional requirements for the substrate hydroxyl group” (J Med Chem, 1983).
# Columns and labels:
# Cricetulus griseus [1] = species on record: Cricetulus griseus; test: Inhibition of AHAT-catalyzed transacylation of 4-aminoazobenzene
# Summary of the method: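 Partially purified hamster hepatic AHAT (2.5–3.75 mg protein) was preincubated 5 min with inhibitor (2.5 μmol in EtOH; 1 mM) before adding acyl-donor substrate (2.5 μmol) and 4-aminoazobenzene (0.375 μmol). The 2.5 mL mix held pyrophosphate pH 7, DTT and 1.15% KCl, at 37 °C in air. Stopped with TCA/EtOH; supernatant read spectrophotometrically (Booth). Percent inhibition vs control; three experiments in triplicate.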
# Cricetulus griseus [2] = species on record: Cricetulus griseus; test: Percent inhibition against AHAT when compound 10 is used as substrate at 1 mM concentration
# Summary of the method: (§1)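 Partially purified hamster hepatic AHAT; 1 mM inhibitor (final) in ethanol was preincubated with enzyme for 5 min, then acyl donor (2.5 μmol) and 4-aminoazobenzene (0.375 μmol) were added. Mix: pyrophosphate buffer pH 7, DTT, KCl, 2.5 mL, 37 °C in air, read after 10 min. TCA-ethanol stop; spectrophotometric read-out of transacetylation. % inhibition vs control; three experiments in triplicate.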
# Cricetulus griseus [3] = species on record: Cricetulus griseus; test: Percent inhibition against AHAT when compound 8 is used as substrate at 1 mM concentration; summary of the method: as §1
Compound,Transacetylation rate (Cricetulus griseus [1]),inhibition (Cricetulus griseus [2]),inhibition (Cricetulus griseus [3])
CC(=O)Nc1ccc2c(c1O)Cc1ccccc1-2,0.11 nmol/min/mg,–,–
O=C(CO)Nc1ccc(/C=C/c2ccccc2)cc1,0.18 nmol/min/mg,–,–
O=C(CO)Nc1ccc2c(c1)Cc1ccccc1-2,0.02 nmol/min/mg,–,–
p-Chloromercuribenzenesulfonate,–,96%,92%
CC(=O)Nc1cc2c(cc1O)-c1ccccc1C2,0.05 nmol/min/mg,–,–
CC(=O)N(O)c1ccc(-c2ccccc2)cc1,13.3 nmol/min/mg,–,–
CC(=O)N(O)c1ccc2c(c1)Cc1ccccc1-2,19.3 nmol/min/mg,–,–
O=C(CO)Nc1ccc(-c2ccccc2)cc1,0.03 nmol/min/mg,–,–
NC(=O)CI,–,99%,99%
CC(=O)Nc1ccc(-c2ccccc2)cc1,0.27 nmol/min/mg,–,–
CC(=O)N(O)c1ccc(/C=C/c2ccccc2)cc1,9.73 nmol/min/mg,–,–
CCN1C(=O)C=CC1=O,–,86%,77%
CC(=O)Nc1ccc(-c2ccccc2)cc1O,0.69 nmol/min/mg,–,–
